For 3 compounds, fold change (FC) and inhibition results are on record in ChEMBL document CHEMBL5653631, “A Potent and Selective ULK1 Inhibitor Suppresses Autophagy and Sensitizes Cancer Cells to Nutrient Stress” (iScience, 2018).

For experiment [1], the target named is Serine/threonine-protein kinase mTOR (Homo sapiens) (UniProt P42345). Nature of the experiment: Inhibition of human recombinant FRAP at 40 nM related to control ULK1.
For experiment [2], the target named is T1, Serine/threonine-protein kinase Sgk3 (Homo sapiens) (UniProt Q96BR1).
T1 sequence (whole entry): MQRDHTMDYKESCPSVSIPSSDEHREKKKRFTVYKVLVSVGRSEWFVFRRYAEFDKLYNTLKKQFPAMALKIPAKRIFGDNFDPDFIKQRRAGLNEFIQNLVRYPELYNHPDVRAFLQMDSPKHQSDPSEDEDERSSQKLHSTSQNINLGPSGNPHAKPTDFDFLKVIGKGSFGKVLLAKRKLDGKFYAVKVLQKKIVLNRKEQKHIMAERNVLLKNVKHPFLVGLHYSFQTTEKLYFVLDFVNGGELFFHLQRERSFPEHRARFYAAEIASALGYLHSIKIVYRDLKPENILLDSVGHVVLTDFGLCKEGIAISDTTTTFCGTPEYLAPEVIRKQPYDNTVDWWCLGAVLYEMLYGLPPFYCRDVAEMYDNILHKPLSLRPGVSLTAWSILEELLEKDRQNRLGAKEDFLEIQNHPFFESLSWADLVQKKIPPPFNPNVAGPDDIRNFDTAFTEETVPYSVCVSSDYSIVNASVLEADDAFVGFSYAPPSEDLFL
Nature of the experiment: Inhibition of human recombinant SGK3 at 40 nM in presence of ATP by radiometric assay relative to control.

Experiment [3] concerns the target RAC-alpha serine/threonine-protein kinase (Homo sapiens) (UniProt P31749). Nature of the experiment: Inhibition of human recombinant AKT1 at 40 nM in presence of ATP by radiometric assay relative to control. In a few lines:
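Panel of 327 recombinant human kinases in radiometric activity assays, each screened in duplicate at a single inhibitor concentration; percent activity remaining relative to vehicle control, percent inhibition taken as 100 minus activity remaining.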

Experiment [4] concerns the target Tau-tubulin kinase 2 (Homo sapiens) (UniProt Q6IQ55). Nature of the experiment: Inhibition of human recombinant TTBK2 at 500 nM related to control ULK1.
The target of experiment [5] is cAMP-dependent protein kinase catalytic subunit beta (Homo sapiens) (UniProt P22694). The experiment can be described thus: Inhibition of human recombinant PKACbeta at 500 nM in presence of ATP by radiometric assay relative to control.
The target of experiment [6] is Serine/threonine-protein kinase PAK 3 (Homo sapiens) (UniProt O75914). The experiment can be described thus: Inhibition of human recombinant PAK3 at 500 nM in presence of ATP by radiometric assay relative to control.
The target of experiment [7] is T2, Serine/threonine-protein kinase 17A (Homo sapiens) (UniProt Q9UEE5).
T2 sequence (whole entry): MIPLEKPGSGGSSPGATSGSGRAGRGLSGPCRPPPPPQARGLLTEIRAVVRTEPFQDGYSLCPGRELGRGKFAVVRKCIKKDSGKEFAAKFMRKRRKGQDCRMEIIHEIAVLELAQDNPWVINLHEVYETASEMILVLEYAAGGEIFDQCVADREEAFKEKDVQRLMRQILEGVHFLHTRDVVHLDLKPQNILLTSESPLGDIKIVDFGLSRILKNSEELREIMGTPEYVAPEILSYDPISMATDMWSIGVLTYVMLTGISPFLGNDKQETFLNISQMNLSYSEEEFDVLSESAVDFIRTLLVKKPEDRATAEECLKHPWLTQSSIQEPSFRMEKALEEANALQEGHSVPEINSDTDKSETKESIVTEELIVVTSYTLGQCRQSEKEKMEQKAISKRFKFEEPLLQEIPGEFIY
The experiment can be described thus: Inhibition of human recombinant DRAK1 at 15 nM related to control ULK1.

The target in experiment [8] is Tyrosine-protein kinase Fes/Fps (Homo sapiens) (UniProt P07332). The experiment can be described thus: Inhibition of human recombinant FES at 15 nM related to control ULK1.
In experiment [9] the target is Serine/threonine-protein kinase/endoribonuclease IRE1 (Homo sapiens) (UniProt O75460). Nature of the experiment: Inhibition of human recombinant IRE1 at 15 nM related to control ULK1.
In experiment [10] the target is T3, Dual specificity protein kinase TTK (Homo sapiens) (UniProt P33981).
T3 sequence (whole entry): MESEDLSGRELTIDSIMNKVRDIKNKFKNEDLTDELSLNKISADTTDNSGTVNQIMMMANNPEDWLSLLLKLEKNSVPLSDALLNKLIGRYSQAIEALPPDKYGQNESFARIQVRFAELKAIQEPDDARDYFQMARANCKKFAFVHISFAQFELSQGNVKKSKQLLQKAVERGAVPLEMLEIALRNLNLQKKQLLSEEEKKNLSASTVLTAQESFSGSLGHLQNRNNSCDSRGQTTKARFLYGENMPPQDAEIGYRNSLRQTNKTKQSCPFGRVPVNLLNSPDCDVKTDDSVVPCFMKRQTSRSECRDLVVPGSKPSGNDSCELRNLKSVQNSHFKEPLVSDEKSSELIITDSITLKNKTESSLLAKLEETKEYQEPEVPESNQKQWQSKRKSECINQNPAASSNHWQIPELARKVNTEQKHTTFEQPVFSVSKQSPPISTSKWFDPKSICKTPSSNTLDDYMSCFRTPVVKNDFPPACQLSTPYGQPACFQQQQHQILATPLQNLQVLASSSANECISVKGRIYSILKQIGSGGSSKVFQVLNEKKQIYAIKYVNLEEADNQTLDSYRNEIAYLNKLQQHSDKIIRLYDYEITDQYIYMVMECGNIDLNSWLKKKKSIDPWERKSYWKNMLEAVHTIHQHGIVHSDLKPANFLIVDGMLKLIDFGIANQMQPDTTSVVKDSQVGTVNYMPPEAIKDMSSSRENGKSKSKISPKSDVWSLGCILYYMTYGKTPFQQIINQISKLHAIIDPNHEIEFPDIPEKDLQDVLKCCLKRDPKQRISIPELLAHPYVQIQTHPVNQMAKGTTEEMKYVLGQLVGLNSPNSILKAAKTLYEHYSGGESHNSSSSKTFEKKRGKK
Nature of the experiment: Inhibition of human recombinant TTK at 15 nM related to control ULK1.

The target of experiment [11] is T4, Serine/threonine-protein kinase 3 (Homo sapiens) (UniProt Q13188).
T4 sequence (whole entry): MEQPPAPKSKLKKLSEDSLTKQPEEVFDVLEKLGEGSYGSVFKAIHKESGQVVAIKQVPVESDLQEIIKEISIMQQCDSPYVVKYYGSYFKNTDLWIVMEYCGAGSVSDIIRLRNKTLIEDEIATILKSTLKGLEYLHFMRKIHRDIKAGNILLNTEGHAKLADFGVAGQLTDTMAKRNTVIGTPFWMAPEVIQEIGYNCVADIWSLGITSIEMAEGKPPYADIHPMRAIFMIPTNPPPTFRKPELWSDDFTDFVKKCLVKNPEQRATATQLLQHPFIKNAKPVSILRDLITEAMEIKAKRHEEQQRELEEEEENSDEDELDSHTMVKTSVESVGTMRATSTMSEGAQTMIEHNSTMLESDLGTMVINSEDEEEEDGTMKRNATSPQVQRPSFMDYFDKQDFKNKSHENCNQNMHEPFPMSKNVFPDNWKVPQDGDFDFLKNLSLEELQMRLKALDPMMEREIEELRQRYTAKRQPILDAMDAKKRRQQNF
Nature of the experiment: Inhibition of human recombinant MST2 at 15 nM in presence of ATP by radiometric assay relative to control.

Structures are written as SMILES.

Sequence of RAC-alpha serine/threonine-protein kinase (Homo sapiens) (P31749 whole entry): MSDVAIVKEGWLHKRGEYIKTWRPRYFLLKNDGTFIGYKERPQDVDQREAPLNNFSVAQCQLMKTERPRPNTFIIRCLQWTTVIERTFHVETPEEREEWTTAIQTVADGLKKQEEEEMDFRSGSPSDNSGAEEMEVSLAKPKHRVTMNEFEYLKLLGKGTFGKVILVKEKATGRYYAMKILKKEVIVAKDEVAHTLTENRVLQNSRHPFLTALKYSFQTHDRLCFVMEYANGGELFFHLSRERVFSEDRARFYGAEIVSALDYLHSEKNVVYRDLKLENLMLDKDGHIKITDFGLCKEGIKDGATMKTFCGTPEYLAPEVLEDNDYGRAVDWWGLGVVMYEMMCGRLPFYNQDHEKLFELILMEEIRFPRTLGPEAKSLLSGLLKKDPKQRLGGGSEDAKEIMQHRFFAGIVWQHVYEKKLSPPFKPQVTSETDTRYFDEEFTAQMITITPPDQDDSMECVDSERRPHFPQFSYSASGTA
Sequence of Tyrosine-protein kinase Fes/Fps (Homo sapiens) (P07332 whole entry): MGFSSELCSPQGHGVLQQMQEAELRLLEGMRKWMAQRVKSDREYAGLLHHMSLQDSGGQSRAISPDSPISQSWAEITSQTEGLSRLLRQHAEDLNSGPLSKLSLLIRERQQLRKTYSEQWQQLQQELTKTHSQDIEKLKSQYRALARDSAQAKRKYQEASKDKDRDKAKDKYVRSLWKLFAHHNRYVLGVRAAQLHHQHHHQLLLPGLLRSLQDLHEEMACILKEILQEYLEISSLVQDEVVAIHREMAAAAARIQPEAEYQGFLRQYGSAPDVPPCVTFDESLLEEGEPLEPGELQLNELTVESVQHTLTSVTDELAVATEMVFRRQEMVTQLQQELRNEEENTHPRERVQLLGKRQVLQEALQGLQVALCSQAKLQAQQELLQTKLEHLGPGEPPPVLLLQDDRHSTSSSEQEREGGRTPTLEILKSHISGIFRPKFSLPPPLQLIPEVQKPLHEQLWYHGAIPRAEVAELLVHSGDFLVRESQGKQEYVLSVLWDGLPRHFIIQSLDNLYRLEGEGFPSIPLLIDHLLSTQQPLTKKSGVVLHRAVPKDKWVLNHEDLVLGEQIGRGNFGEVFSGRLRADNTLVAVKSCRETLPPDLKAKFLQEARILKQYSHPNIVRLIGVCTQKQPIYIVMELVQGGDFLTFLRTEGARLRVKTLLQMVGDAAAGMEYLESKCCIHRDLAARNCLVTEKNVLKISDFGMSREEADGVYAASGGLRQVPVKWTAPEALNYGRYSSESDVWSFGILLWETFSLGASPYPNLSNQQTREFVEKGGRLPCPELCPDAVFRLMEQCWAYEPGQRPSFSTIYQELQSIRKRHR
Sequence of Serine/threonine-protein kinase PAK 3 (Homo sapiens) (O75914 whole entry, looked up): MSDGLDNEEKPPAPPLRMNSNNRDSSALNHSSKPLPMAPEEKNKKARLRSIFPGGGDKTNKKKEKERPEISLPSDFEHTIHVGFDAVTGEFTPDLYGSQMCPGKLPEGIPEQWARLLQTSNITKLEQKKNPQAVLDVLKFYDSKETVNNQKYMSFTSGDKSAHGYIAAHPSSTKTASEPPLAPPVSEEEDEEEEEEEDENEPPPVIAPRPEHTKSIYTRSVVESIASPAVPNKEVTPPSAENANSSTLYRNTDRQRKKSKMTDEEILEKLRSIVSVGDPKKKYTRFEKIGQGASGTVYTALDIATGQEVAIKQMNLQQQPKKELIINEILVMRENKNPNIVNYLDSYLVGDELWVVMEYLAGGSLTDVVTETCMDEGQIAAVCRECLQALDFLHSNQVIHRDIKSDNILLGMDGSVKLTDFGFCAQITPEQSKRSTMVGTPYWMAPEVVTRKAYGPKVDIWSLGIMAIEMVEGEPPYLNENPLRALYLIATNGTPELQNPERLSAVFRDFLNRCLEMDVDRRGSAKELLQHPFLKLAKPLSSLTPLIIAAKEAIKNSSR
Sequence of Tau-tubulin kinase 2 (Homo sapiens) (Q6IQ55 whole entry): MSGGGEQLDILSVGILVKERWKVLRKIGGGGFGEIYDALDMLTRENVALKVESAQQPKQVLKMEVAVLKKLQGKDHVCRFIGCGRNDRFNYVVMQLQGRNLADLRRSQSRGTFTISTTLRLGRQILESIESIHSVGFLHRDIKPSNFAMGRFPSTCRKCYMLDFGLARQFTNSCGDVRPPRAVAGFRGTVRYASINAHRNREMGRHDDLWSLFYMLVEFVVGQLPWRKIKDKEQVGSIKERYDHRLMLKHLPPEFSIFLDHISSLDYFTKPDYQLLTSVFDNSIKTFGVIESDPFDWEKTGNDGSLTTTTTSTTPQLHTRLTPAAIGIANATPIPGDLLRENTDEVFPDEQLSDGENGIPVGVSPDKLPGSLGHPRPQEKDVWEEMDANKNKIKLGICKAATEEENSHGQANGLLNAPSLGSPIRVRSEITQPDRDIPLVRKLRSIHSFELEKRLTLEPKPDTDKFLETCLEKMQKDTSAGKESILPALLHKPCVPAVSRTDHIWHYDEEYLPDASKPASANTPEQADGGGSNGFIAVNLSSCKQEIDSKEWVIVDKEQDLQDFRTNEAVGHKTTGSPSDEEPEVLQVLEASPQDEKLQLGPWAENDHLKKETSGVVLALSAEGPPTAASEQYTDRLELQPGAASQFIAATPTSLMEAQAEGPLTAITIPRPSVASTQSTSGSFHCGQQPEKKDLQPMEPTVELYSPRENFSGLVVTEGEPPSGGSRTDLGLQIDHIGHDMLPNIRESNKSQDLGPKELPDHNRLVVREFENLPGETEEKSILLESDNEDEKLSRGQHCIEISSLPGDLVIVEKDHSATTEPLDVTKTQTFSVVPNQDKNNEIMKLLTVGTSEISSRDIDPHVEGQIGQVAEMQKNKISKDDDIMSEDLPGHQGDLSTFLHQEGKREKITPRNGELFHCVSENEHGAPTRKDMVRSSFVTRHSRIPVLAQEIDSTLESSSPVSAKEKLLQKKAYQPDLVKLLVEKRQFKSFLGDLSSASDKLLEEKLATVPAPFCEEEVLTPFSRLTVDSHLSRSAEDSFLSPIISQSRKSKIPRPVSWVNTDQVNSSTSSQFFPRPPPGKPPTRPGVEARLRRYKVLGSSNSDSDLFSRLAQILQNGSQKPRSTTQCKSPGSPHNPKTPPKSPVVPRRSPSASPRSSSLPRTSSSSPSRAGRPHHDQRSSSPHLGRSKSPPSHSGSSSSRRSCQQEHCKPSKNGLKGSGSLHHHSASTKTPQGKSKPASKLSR
Sequence of Serine/threonine-protein kinase/endoribonuclease IRE1 (Homo sapiens) (O75460 19-977 limits assumed): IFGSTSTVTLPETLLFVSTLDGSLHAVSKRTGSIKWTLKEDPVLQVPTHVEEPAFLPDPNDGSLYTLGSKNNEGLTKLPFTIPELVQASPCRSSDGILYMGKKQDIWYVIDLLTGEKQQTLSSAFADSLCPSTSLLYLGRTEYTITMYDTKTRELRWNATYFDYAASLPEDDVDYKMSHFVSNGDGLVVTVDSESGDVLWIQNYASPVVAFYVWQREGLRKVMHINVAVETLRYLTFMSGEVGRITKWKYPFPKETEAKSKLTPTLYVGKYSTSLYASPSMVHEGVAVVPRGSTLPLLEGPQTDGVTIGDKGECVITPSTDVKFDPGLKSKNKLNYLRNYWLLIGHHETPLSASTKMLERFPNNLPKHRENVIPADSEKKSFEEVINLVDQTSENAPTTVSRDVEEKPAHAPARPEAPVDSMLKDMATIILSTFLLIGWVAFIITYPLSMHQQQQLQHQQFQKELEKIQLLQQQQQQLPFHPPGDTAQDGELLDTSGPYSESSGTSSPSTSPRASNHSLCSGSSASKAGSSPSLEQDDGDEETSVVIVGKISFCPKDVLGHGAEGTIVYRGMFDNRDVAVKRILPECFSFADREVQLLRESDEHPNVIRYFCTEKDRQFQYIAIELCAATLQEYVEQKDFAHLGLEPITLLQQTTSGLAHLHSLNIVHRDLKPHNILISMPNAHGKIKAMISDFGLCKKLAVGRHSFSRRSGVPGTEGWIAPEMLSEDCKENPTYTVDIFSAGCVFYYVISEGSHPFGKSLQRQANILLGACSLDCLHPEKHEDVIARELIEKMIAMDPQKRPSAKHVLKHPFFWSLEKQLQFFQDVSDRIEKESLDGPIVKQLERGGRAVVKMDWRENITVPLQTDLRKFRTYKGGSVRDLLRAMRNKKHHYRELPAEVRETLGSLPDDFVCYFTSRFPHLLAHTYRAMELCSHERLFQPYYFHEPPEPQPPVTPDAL

As to `O=C(N[C@@H](C1CC1)C(F)(F)F)c1cc(-c2cnn3cc(-c4ccc(F)cc4)cnc23)cs1`, the fold change (FC) in experiment [1] was determined as 0. In addition, the inhibition in [2] and in experiment [3] was 0% each time.

For `CNC(=O)c1ccccc1Oc1nc(Nc2cc(OC)c(OC)c(OC)c2)ncc1Br`, in experiment [4], the fold change (FC) was determined as 0.08. In addition, the values for the inhibition in experiment [5] and in experiment [6] were 0% and 9%, respectively.

`CC(C)[C@H](NC(=O)c1cc(-c2cnn3cc(-c4ccc(OCCN5CCCCC5)cc4)cnc23)cs1)C(F)(F)F`: the fold change (FC) in experiment [7] worked out at 0.81; in experiment [8] it was 0; in experiment [9], 0; in experiment [10], 0.25. Besides, the inhibition in [11] was determined as 3%.
